Results collected from several papers.
Compare with care: the assays were run in different laboratories.
Cell line: HepG2
Read-out: cell growth or viability

SMILES | method | time | IC50
O=C(Cc1csc(NC(=O)c2cc3ccccc3[nH]2)n1)NO | MTT | 24 h | 67.9 µM
C[C@H](CCC(=O)O)[C@H]1CC[C@H]2[C@@H]3CC[C@@H]4C[C@H](O)CC[C@]4(C)[C@H]3CC[C@]12C | MTT | 72 h | 52 µM
CN(C)c1cc(NC(=O)CNC(C)(C)C)c(O)c2c1C[C@H]1C[C@H]3[C@H](N(C)C)C(O)=C(C(N)=O)C(=O)[C@@]3(O)C(O)=C1C2=O | ATP luminescence | 72 h | > 200 µg/mL
COc1ccc(-c2cc(-c3c(OC)cccc3OC)c3c(=O)[nH]c(=O)[nH]c3n2)cc1 | MTT | 48 h | 36.5 µM
Cc1nc(Nc2ncc(C(=O)Nc3c(C)cccc3Cl)s2)cc(N2CCN(CCO)CC2)n1 | MTT | 24 h | 60.8 µM
COc1ccc(-c2cc(-c3ccccc3Cl)c3c(=O)[nH]c(=O)[nH]c3n2)cc1 | MTT | 48 h | 18.9 µM
CN(C)c1cc(NC(=O)Cc2ccncc2)c(O)c2c1C[C@H]1C[C@H]3[C@H](N(C)C)C(O)=C(C(N)=O)C(=O)[C@@]3(O)C(O)=C1C2=O | ATP luminescence | 72 h | > 200 µg/mL
CCCOc1nc(-c2cccc(O)c2)cc(-c2cc3cc(Cl)ccc3nc2N2CCOCC2)c1C#N | MTT | 72 h | 0.084 µM
CN(C)c1cc(NC(=O)Cc2ccn(C)n2)c(O)c2c1C[C@H]1C[C@H]3[C@H](N(C)C)C(O)=C(C(N)=O)C(=O)[C@@]3(O)C(O)=C1C2=O | ATP luminescence | 72 h | > 200 µg/mL
COc1ccc(-c2cc(-c3c(OC)cccc3OC)c3c(=O)n(C)c(=O)n(C)c3n2)cc1 | MTT | 48 h | 10.5 µM
Clc1ccc(-c2nnc(Nc3ccc(C4=NNC(c5ccc(Cl)cc5)C4)cc3)c3ccccc23)cc1 (centres unmarked) | MTT | 72 h | 0.8 µM
Cc1ccc(-c2cc(-c3ccc(N(C)C)cc3)c3c(=O)[nH]c(=O)[nH]c3n2)cc1 | MTT | 48 h | 12.1 µM
COc1cccc2c1C(=O)c1c(O)c3c(c(O)c1C2=O)C[C@@](O)(C(=O)CO)C[C@@H]3O[C@H]1C[C@H](N)[C@H](O)[C@H](C)O1 | MTT | 24 h | 4.5 µM
CCOc1nc(-c2cccc(O)c2)cc(-c2cc3ccccc3nc2N2CCOCC2)c1C#N | MTT | 72 h | 0.132 µM
CN(C)c1cc(NC(=O)CCc2cccnc2)c(O)c2c1C[C@H]1C[C@H]3[C@H](N(C)C)C(O)=C(C(N)=O)C(=O)[C@@]3(O)C(O)=C1C2=O | ATP luminescence | 72 h | > 200 µg/mL
COc1ccc(-c2cc(-c3ccccc3Cl)c3c(=O)n(C)c(=O)n(C)c3n2)cc1 | MTT | 48 h | 18.9 µM
CN(C)c1cc(NC(=O)Cc2ccncn2)c(O)c2c1C[C@H]1C[C@H]3[C@H](N(C)C)C(O)=C(C(N)=O)C(=O)[C@@]3(O)C(O)=C1C2=O | ATP luminescence | 72 h | > 200 µg/mL
COc1cccc2c1C(=O)c1c(O)c3c(c(O)c1C2=O)C[C@@](O)(C(=O)CO)C[C@@H]3O[C@H]1C[C@H](N)[C@H](O)[C@H](C)O1 | MTT | 72 h | 0.54 µM
COc1ccc(-c2cc(-c3ccc(OC)cc3)c3c(=O)[nH]c(=O)[nH]c3n2)cc1 | MTT | 48 h | 9.62 µM
CN(C)c1cc(NC(=O)c2ccccc2)c(O)c2c1C[C@H]1C[C@H]3[C@H](N(C)C)C(O)=C(C(N)=O)C(=O)[C@@]3(O)C(O)=C1C2=O | ATP luminescence | 72 h | 21.3 µg/mL
COc1ccc(-c2cc(-c3cc(OC)ccc3OC)c3c(=O)n(C)c(=O)n(C)c3n2)cc1 | MTT | 48 h | 16.4 µM
CN(C)c1cc(NC(=O)Cc2cccnn2)c(O)c2c1C[C@H]1C[C@H]3[C@H](N(C)C)C(O)=C(C(N)=O)C(=O)[C@@]3(O)C(O)=C1C2=O | ATP luminescence | 72 h | > 200 µg/mL
O=C(C=Cc1ccccc1)Nc1cc(-c2ccnc(N3CCC(O)CC3)c2)ccn1 | MTT | 72 h | 0.111 µM
